Data from BindingDB's records for doi:10.1021/jm801330n (University of Siena, 2009).

Biological target: Reverse transcriptase (Human immunodeficiency virus 1, UniProt Q9WKE8)
Experiment: Binding affinity to HIV1 reverse transcriptase treated for 3 mins by surface plasmon resonance
Summary of the method: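 Kinetic titration SPR at 25 °C against an RT surface, with an untreated dextran surface as reference. Running buffer: 10 mM Hepes, 150 mM NaCl, 3.4 mM EDTA, 0,01% P20, 4% DMSO, pH 7.5. Five sequential 3-min injections at 50 µL·min^-1 (0.075–1.2 µM, 2-fold steps), each followed by 2-min dissociation, and a final 20-min dissociation. Data were double-referenced.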

COc1ccc([C@@H]2C[C@H]2CSc2nc([C@H](C)c3c(F)cccc3F)c(C)c(=O)[nH]2)cc1
koff: 2.1e-05 s⁻¹
